# Published values from different studies.
# Protocols differ between the studies behind these lines.
# Cell line: A549
# Effect on: cell growth or viability
Compound,technique,time,IC50 [nM]
Cc1cccc(-n2ncc(Cl)c(Cl)c2=O)c1,resazurin,96 h,1400
COc1cccc2c1C(=O)c1c(O)c3c(c(O)c1C2=O)C[C@@](O)(C(=O)CO)C[C@@H]3O[C@H]1C[C@H](N)[C@H](O[C@@H]2CCCCO2)[C@H](C)O1,MTT,12 h,5800
N.N.[Cl][Pt][Cl],MTT,48 h,9240
COc1c2c(cc3c1OCO3)[C@]13C=C[C@H](OC)C[C@@H]1[N@](C2)C[C@H]3OC(=O)c1ccc2ccccc2c1,WST-1,,> 10000
CSC(=NNC(=O)c1ccc(Cl)c(Cl)c1)SC,MTT,5 days,69000
O=C(N/N=C1\C(=O)N(Cc2ccccc2)c2ccccc21)c1cc2ccccc2[nH]1,,,1060
CC[C@@]1(OC(=O)[C@@H](N)CCSC)C(=O)OCc2c1cc1n(c2=O)Cc2cc3cc4c(cc3nc2-1)OCO4,MTT,,85
Nc1cc(I)c(I)cc1N,,72 h,25000
COc1ccc2c(c1)/C(=N/NC(=O)c1cc3ccccc3[nH]1)C(=O)N2Cc1ccccc1,,,640
CC[C@@]1(OC(=O)[C@H](C)N)C(=O)OCc2c1cc1n(c2=O)Cc2cc3cc4c(cc3nc2-1)OCO4,MTT,,40
Nc1cc(Cl)c(Cl)cc1N,,72 h,120000
N#Cc1ccc(CN2C(=O)/C(=N\NC(=O)c3cc4ccccc4[nH]3)c3ccccc32)cc1,,,2130
CC[C@@]1(OC(=O)CN)C(=O)OCc2c1cc1n(c2=O)Cc2cc3cc4c(cc3nc2-1)OCO4,MTT,,29
O=C(N/N=C1\C(=O)N(Cc2ccccc2)c2ccc(Cl)cc21)c1cc2ccccc2[nH]1,imaging,48 h,1380
CC[C@@]1(OC(=O)[C@@H](N)Cc2ccccc2)C(=O)OCc2c1cc1n(c2=O)Cc2cc3cc4c(cc3nc2-1)OCO4,MTT,,36
CC1=C(O)C(=O)C=C2C1=CC=C1[C@@]2(C)CC[C@@]2(C)[C@@H]3C[C@](C)(C(=O)O)CC[C@]3(C)CC[C@]12C,MTT,48 h,5340
CC[C@@]1(OC(=O)C(C)c2cccc(C(=O)c3ccccc3)c2)C(=O)OCc2c1cc1n(c2=O)Cc2cc3cc4c(cc3nc2-1)OCO4 (some centres unmarked),MTT,,289
O=C(N/N=C1\C(=O)N(Cc2ccc(Cl)cc2)c2ccccc21)c1cc2ccccc2[nH]1,,,1050
CCC1(OC(=O)C(C)c2ccc3cc(OC)ccc3c2)C(=O)OCc2c1cc1n(c2=O)Cc2cc3cc4c(cc3nc2-1)OCO4 (centres unmarked),MTT,,471
CC1=CC(=O)c2c(O)cccc2C1=O,SRB,,2820
